Source: ChEMBL document CHEMBL3751738, “Structure-based design and biological evaluation of novel 2-(indol-2-yl) thiazole derivatives as xanthine oxidase inhibitors” (Bioorg Med Chem Lett, 2016)
pIC50: −log10 of the molar value.

Experiments:
[1] = Inhibition of butter milk xanthine oxidase (unknown origin) assessed as initial velocity of uric acid formation pre-incubated for 3 mins by spectrophotometry analysis
How it was run: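 Buttermilk xanthine oxidase diluted to 0.05 U/mL in 50 mM phosphate buffer. Compounds at several concentrations were added in phosphate buffer containing 10% DMSO and pre-incubated 3 min at room temperature. The reaction was started with xanthine solution (200 µM as added). Uric acid formation was read at 293 nm, with the linear rate over 5 min taken as initial velocity. % inhibition was calculated against the no-inhibitor rate, and IC50 derived.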

[2] = Half life in rat liver microsomes; format: ADME
[3] = Cmax in Sprague-Dawley rat at 10 mg/kg, po; format: ADME, organism-based; set-up: dose 10 mg/kg, route oral; details: in vivo
How it was run: (§1)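 Single oral dose of 10 mg/kg given to SD rats. Plasma Cmax, Tmax, AUC0–last, AUC0–infinity and t1/2 were determined, n = 3.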

[4] = AUC (0 to infinity) in Sprague-Dawley rat at 10 mg/kg, po; format: ADME, organism-based; set-up: dose 10 mg/kg, route oral, time infinity; details: in vivo; how it was run: as §1
[5] = AUC (0 to last) in Sprague-Dawley rat at 10 mg/kg, po; format: ADME, organism-based; set-up: dose 10 mg/kg, route oral, time 0 - last; details: in vivo; how it was run: as §1
Rattus norvegicus = assay: Inhibition of oxonic acid-induced high uric acid level in Sprague-Dawley rat plasma at 10 mg/kg, po after 1 hr; format: functional
How it was run: (§2)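 Hyperuricemia was induced in male SD rats (about 200 g) with potassium oxonate 300 mg/kg i.p., suspended in 0.8% carboxymethylcellulose. One hour later compounds were dosed orally in PEG400:ethanol (2:1), and blood was taken 1 h post-dose for plasma uric acid. Inhibition was scaled with the normal group as 100% and the oxonate control as 0%. Statistics used ANOVA with Dunnett's post-test.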

[6] = Tmax in Sprague-Dawley rat at 10 mg/kg, po; format: ADME, organism-based; details: in vivo; how it was run: as §1
[7] = Half life in Sprague-Dawley rat at 10 mg/kg, po; format: ADME, organism-based; details: in vivo; how it was run: as §1
[8] = Plasma concentration in Sprague-Dawley rat at 10 mg/kg, po after 1 hr; format: ADME, organism-based; how it was run: as §2

Row | SMILES | pIC50 [1] | half-life [2] | inhibition in vivo at 10 mg/kg (Rattus norvegicus) | also measured
1 | Cc1nc(-c2cc3cc(N4CCCCC4)cc(C#N)c3[nH]2)sc1C(=O)O | 8.16 | 2.51 h | – | Cmax [3]: 740 ng/mL
2 | Cc1nc(-c2cc3cc(OC(C)C)cc([N+](=O)[O-])c3[nH]2)sc1C(=O)O | 8.29 | 4.13 h | 43% | AUC(0-inf) [4]: 13100 ng·h/mL; AUC(0-t) [5]: 8230 ng·h/mL; Tmax [6]: 0.42 h; Cmax [3]: 4940 ng/mL; half-life [7]: 3.45 h
3 | Cc1nc(-c2cc3ccc(OCC(C)C)cc3[nH]2)sc1C(=O)O | 6.32 | – | – | –
4 | Cc1nc(-c2cc3cc(OCc4ccccc4)ccc3[nH]2)sc1C(=O)O | 6.28 | – | – | –
5 | Cc1nc(-c2cc3cc(Oc4ccccc4)cc(Br)c3[nH]2)sc1C(=O)O | 7.77 | 1.52 h | – | –
6 | Cc1nc(-c2cc3cc(OC(C)C)cc(C#N)c3[nH]2)sc1C(=O)O | 8.21 | 2.17 h | 19% | Cmax [3]: 3750 ng/mL
7 | Cc1nc(-c2ccc(OCC(C)C)c(C#N)c2)sc1C(=O)O [FEBUXOSTAT] | 8.51 | – | 60% | –
8 | Cc1nc(-c2cc3cc(OC4CCCC4)cc(C#N)c3[nH]2)sc1C(=O)O | 8.24 | 2.07 h | 2.3% | Cmax [3]: 720 ng/mL
9 | COc1cc([N+](=O)[O-])c2[nH]c(-c3nc(C)c(C(=O)O)s3)cc2c1 | 8.15 | 0.402 h | 4% | concentration at 1 h [8]: 100 ng/mL
10 | Cc1nc(-c2cc3cc(NCc4ccccc4)cc(C#N)c3[nH]2)sc1C(=O)O | 8.03 | 1.5 h | – | –
11 | Cc1nc(-c2cc3cc(Oc4ccccc4)cc(C#N)c3[nH]2)sc1C(=O)O | 8.05 | 3.67 h | – | –
12 | Cc1nc(-c2cc3cc(CNS(C)(=O)=O)cc([N+](=O)[O-])c3[nH]2)sc1C(=O)O | 8.44 | 14.6 h | 0% | concentration at 1 h [8]: 17 ng/mL
13 | Cc1nc(-c2cc3cc(Oc4ccccc4)cc([N+](=O)[O-])c3[nH]2)sc1C(=O)O | 7.80 | 4.03 h | 7.1% | Cmax [3]: 3200 ng/mL
14 | Cc1nc(-c2cc3cc(OCC(C)C)ccc3[nH]2)sc1C(=O)O | 6.68 | 1.61 h | – | –
15 | Cc1nc(-c2cc3cc(Oc4ccccc4)cc(Cl)c3[nH]2)sc1C(=O)O | 7.84 | 4.69 h | – | –
16 | Cc1nc(-c2cc3cc(N)cc(C#N)c3[nH]2)sc1C(=O)O | 7.50 | – | – | –
17 | COc1ccc2cc(-c3nc(C)c(C(=O)O)s3)[nH]c2c1 | 5.66 | – | – | –
18 | N#Cc1cc(-c2n[nH]c(-c3ccncc3)n2)ccn1 [TOPIROXOSTAT] | 8.28 | – | – | –
19 | Cc1nc(-c2cc3cc(NC4CCCC4)cc(C#N)c3[nH]2)sc1C(=O)O | 8.03 | 2.96 h | – | Cmax [3]: 300 ng/mL
20 | Cc1nc(-c2cc3cc(Oc4ccccc4)ccc3[nH]2)sc1C(=O)O | 6.63 | 1.94 h | – | –
21 | COc1ccc2[nH]c(-c3nc(C)c(C(=O)O)s3)cc2c1 | 6.10 | – | – | –
22 | Oc1ncnc2[nH]ncc12 [ALLOPURINOL] | 5.43 | – | – | –
